Consider one compound from ChEMBL document CHEMBL1124824, “Synthesis and biological activity of atrial natriuretic factor analogues: effect of modifications to the disulfide bridge” (J Med Chem, 1990).

Positions of bridges follow the written chain, without caps; N, C: chain ends. Non-standard residues stand in square brackets, D forms with d. Residues, ends and D or L forms follow the SMILES beside them. Mpa = O=C(O)CCS

The species named for test [1] is Rattus norvegicus. As to the kind of experiment: Compound was tested for antihypertensive activity in DOCA nephrectomized rats. The format is functional. In outline:
(§1)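 Rats were anesthetized with halothane after skin infiltration with 2% lidocaine, and the femoral artery and vein were cannulated. After recovery, arterial pressure was recorded. A saline control period was followed by i.v. infusion in 30-min steps at 0.1, 0.2, 0.5 and 1.0 μg/kg per min (70 μL/kg per min). Hydralazine (100 μg/kg per min) was given for standardization. ED50 is in nmol/kg per min, from six animals.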

The test system of test [2] is Rattus norvegicus. As to the kind of experiment: Compound was tested for diuretic activity and the ratio of urine volume for treated over control animals was reported after infused at a dose of 0.5 ug/kg. The format is functional. In outline: (§2)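 Male Sprague-Dawley rats (300-325 g) under halothane/lidocaine had femoral artery, femoral vein and bladder cannulated. After at least 1 h of recovery in restraint, they received Ringer's (1.2 mL/h), with 10-min urine collections over a 30-min control period. Infusion of 0.5 μg/kg per min for 30 min and a 30-min Ringer's recovery followed. Na+, K+ and Cl- were measured with an electrolyte analyzer, reported as treated minus control μmol/sample. Volume ratio is treated/control over three consecutive 10-min samples, six animals.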

The species named for another test is Oryctolagus cuniculus. Put plainly: Compound was tested for the inhibition of the stimulated contractions of the superfused rabbit thoracic aortic rings. The format is functional, Aorta. In outline:
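Rabbit thoracic aorta rings (4 mm) were held isometrically at 10-g resting tension, superfused and precontracted with phenylephrine. Test peptide was added to the superfusate above the tissue in successively higher doses after each recovery. Doses were based on peptide content. EC50 came from the dose-response curve, mean of three determinations ± SEM.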

The species entered for test [3] is Rattus norvegicus. As to the kind of experiment: Compound was tested for the Na+ excretion for treated over control animals, the electrolytes tested are. The format is functional. In outline: as §2
The species named for test [4] is Rattus norvegicus. As to the kind of experiment: Compound was tested for the K+ excretion for treated over control animals, the electrolytes tested are. It counts as functional. The gist of the method: as §2
Test [5] is filed under the species Rattus norvegicus. As to the kind of experiment: Compound was tested for antihypertensive activity in 5/6 nephrectomized rats. The format is functional. The gist of the method:
as §1

The target in test [6] is T1, Atrial natriuretic peptide receptor 3 (Mus musculus, UniProt P70180).
T1 sequence (P70180 whole entry): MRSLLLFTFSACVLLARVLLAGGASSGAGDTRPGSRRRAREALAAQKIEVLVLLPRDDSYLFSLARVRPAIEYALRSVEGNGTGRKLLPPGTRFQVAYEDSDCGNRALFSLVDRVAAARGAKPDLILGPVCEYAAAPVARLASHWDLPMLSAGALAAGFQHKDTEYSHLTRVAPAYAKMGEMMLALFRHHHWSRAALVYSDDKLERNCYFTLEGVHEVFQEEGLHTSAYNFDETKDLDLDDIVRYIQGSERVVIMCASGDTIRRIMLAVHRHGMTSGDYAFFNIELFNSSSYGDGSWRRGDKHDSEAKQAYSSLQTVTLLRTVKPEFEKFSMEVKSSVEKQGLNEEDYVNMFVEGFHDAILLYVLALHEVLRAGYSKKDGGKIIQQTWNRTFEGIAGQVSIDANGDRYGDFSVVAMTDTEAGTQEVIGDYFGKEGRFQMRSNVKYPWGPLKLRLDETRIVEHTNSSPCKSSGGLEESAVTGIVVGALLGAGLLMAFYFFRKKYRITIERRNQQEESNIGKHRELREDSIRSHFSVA
Put plainly: Binding affinity was determined based on the displacement of [125]r-ANF (99-126) from binding sites on mouse fibroblasts (NIH 3T3) cells (Atrionatriuretic peptide receptor C).

For test [7], the target named is T2, Atrial natriuretic peptide receptor 2 (Bos taurus, UniProt P46197).
T2 sequence (P46197 whole entry): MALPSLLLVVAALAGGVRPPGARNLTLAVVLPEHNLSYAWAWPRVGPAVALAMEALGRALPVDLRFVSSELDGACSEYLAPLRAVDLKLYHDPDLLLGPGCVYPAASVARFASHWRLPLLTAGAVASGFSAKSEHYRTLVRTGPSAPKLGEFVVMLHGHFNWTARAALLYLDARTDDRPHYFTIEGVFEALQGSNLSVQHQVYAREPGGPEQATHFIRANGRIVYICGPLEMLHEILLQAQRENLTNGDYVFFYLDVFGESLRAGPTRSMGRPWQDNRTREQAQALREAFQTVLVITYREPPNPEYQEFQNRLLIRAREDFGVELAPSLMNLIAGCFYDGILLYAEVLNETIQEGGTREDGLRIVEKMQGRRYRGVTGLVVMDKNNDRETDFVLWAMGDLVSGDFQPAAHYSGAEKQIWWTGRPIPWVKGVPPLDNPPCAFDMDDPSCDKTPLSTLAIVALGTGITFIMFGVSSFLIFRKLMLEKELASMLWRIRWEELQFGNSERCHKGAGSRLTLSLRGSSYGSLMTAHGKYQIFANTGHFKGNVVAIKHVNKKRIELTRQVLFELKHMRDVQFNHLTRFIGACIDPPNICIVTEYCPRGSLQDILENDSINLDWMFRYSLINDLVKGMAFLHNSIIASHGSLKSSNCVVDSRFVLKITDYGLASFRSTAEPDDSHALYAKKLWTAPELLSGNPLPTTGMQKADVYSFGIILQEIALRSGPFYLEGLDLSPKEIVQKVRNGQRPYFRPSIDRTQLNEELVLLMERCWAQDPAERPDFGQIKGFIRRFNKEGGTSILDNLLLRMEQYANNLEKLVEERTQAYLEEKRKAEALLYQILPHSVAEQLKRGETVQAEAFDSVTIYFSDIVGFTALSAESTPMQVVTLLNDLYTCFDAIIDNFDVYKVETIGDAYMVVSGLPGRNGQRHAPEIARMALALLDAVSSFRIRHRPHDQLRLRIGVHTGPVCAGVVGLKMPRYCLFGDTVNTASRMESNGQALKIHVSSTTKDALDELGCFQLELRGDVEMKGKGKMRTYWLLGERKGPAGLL
Put plainly: Binding affinity was determined based on the displacement of [125]r-ANF (99-126) from binding sites on bovine adrenal zona glomerulosa cell membranes (Atrionatriuretic peptide receptor B).

The species named for test [8] is Rattus norvegicus. As to the kind of experiment: Compound was tested for the Cl- excretion for treated over control animals, the electrolytes tested are. It counts as functional. The gist of the method: as §2

A word on the IC50: it is the midpoint of a concentration-inhibition curve. Low readings indicate greater potency, high ones weaker potency. Turning to `CC[C@H](C)[C@@H]1NC(=O)[C@H](CCCN=C(N)N)NC(=O)[C@H](CC(=O)O)NC(=O)[C@H]([C@@H](C)CC)NC(=O)[C@H](CCCN=C(N)N)NC(=O)CNC(=O)CNC(=O)[C@H](Cc2ccccc2)NC(=O)CCSSC[C@@H](C(=O)N[C@@H](CC(N)=O)C(=O)N[C@@H](CO)C(=O)N[C@@H](Cc2ccccc2)C(=O)N[C@@H](CCCN=C(N)N)C(=O)N[C@@H](Cc2ccc(O)cc2)C(=O)O)NC(=O)CNC(=O)[C@H](CC(C)C)NC(=O)CNC(=O)[C@H](CO)NC(=O)[C@H](CCC(N)=O)NC(=O)[C@H](C)NC(=O)CNC1=O` ([Mpa]FGGRIDRIGAQSGLGCNSFRY-OH; disulfide 1-17), the ED50 came out at 1.1 nM/min/kg in the test filed under Rattus norvegicus [1] and 1.5 nM/min/kg in the test filed under Rattus norvegicus [5]. For the same compound, the Ratio in the test on Rattus norvegicus [2] came out at 1.7. In the test filed under Oryctolagus cuniculus, the EC50 is recorded as 1.1e-10 M 50ul-1. The Electrolyte excretion in the test filed under Rattus norvegicus [3] is listed as 30.4 uM sample-1; in the test listed under Rattus norvegicus [4], 22.6 uM sample-1; in the test listed under Rattus norvegicus [8] it was 52.9 uM sample-1. For the same compound, the IC50 in [6] stood at 0.22 nM; in test [7] it was 1.03 nM.
